Data taken from ChEMBL document CHEMBL1926656, “Cyclopeptide Alkaloids from Ziziphus apetala” (J Nat Prod, 2011).
pIC50: −log10 of the molar value. Active and inactive are the calls of the source. No cut-off for these calls is given here.

Assays:
[1] = test system: BGC-823; assay: Cytotoxicity against human BGC823 cells; type: functional, cell-based
[2] = test system: HeLa; assay: Cytotoxicity against human HeLa cells; type: functional, cell-based
[3] = target: 11-beta-hydroxysteroid dehydrogenase 1 (Homo sapiens, UniProt P28845); assay: Inhibition of human 11beta-HSD1 expressed in human HEK293 cells assessed as conversion of [3H]cortisone to [3H]cortisol by scintillation proximity assay; type: cell-based
Chain of 11-beta-hydroxysteroid dehydrogenase 1 (Homo sapiens, UniProt P28845) (P28845 whole entry): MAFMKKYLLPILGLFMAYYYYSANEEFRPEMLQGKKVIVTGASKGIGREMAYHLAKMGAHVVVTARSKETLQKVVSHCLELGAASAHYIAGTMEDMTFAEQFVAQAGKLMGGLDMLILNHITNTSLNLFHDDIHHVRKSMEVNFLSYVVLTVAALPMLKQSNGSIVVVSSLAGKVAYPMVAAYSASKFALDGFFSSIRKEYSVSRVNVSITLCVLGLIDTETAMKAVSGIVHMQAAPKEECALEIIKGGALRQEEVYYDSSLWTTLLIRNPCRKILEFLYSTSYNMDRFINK
Method in brief: (§1)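 Full-length human or mouse 11β-HSD1 cDNA in pcDNA3, stably expressed in HEK-293 cells selected with 700 μg/mL G418; microsomal fraction used as enzyme. Microsomes incubated with NADPH and [3H]cortisone; [3H]cortisol product captured by monoclonal antibody on protein A-coated SPA beads. Glycyrrhizinic acid positive control. IC50 as mean ± SD, n = 3.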

[4] = target: 11-beta-hydroxysteroid dehydrogenase 1 (Mus musculus, UniProt P50172); assay: Inhibition of mouse 11beta-HSD1 expressed in human HEK293 cells assessed as conversion of [3H]cortisone to [3H]cortisol by scintillation proximity assay; type: cell-based; method in brief: as §1
Chain of 11-beta-hydroxysteroid dehydrogenase 1 (Mus musculus, UniProt P50172) (P50172 whole entry): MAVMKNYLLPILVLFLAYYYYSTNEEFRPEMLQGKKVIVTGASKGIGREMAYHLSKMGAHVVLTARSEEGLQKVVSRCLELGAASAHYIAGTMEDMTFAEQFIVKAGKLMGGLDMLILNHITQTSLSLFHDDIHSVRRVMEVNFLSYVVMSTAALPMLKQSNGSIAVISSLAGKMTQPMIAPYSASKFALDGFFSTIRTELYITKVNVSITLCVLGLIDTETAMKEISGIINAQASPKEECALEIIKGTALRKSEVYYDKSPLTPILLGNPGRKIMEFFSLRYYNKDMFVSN

pIC50 [3]	pIC50 [4]	Compound	Activity [1]	Activity [2]
–	–	C/C(=N/O)C(=O)N[C@H](C(=O)N1CC[C@@H]2Oc3ccc(cc3)/C=C\NC(=O)[C@H](Cc3ccccc3)NC(=O)[C@H]21)C(C)C	inactive	inactive
–	–	CC(C)[C@H](NC(=O)[C@@H](C)N(C)C)C(=O)N1CC[C@@H]2Oc3ccc(cc3)/C=C\NC(=O)[C@H](Cc3ccccc3)NC(=O)[C@H]21	inactive	inactive
–	–	CC(C)[C@H](NC(=O)[C@H](C)[N+](C)(C)[O-])C(=O)N1CC[C@@H]2Oc3ccc(cc3)/C=C\NC(=O)[C@H](Cc3ccccc3)NC(=O)[C@H]21	inactive	inactive
–	–	CC(C)[C@H](NC(=O)[C@@H](C)[N+](C)(C)[O-])C(=O)N1CC[C@@H]2Oc3ccc(cc3)/C=C\NC(=O)[C@H](Cc3ccccc3)NC(=O)[C@H]21	inactive	inactive
–	–	CC(C)[C@H](NC(=O)C(C)N(C)C=O)C(=O)N1CC[C@@H]2Oc3ccc(cc3)/C=C\NC(=O)[C@H](Cc3ccccc3)NC(=O)[C@H]21 (stereo not given in full)	inactive	inactive
4.04	4.27	CC(C)[C@H](NC(=O)[C@H](C)N(C)C)C(=O)N1CC[C@@H]2Oc3ccc(cc3)/C=C\NC(=O)[C@H](Cc3ccccc3)NC(=O)[C@H]21 [MAURITINE A]	inactive	inactive
7.73	7.53	CC1(C)[C@@H](O[C@H]2O[C@H](C(=O)O)[C@@H](O)[C@H](O)[C@H]2O[C@@H]2O[C@H](C(=O)O)[C@@H](O)[C@H](O)[C@H]2O)CC[C@]2(C)[C@H]3C(=O)C=C4[C@@H]5C[C@@](C)(C(=O)O)CC[C@]5(C)CC[C@@]4(C)[C@]3(C)CC[C@@H]12 [GLYCYRRHIZIN]	–	–
–	–	CC(C)[C@@H](C(=O)N1CC[C@@H]2Oc3ccc(cc3)/C=C\NC(=O)[C@H](Cc3ccccc3)NC(=O)[C@H]21)N1CN(C)[C@@H](C)C1=O	inactive	inactive
–	–	CN[C@@H](C)C(=O)N[C@H](C(=O)N1CC[C@@H]2Oc3ccc(cc3)/C=C\NC(=O)[C@H](Cc3ccccc3)NC(=O)[C@H]21)C(C)C	inactive	inactive
